Experimental data pooled from the literature.
Each line is one published result; the experiments were not run side by side.
Target: Focal adhesion kinase 1 (PTK2, Homo sapiens, UniProt Q05397)

C=CC(=O)N1CCC[C@@H](n2nc(-c3ccc(Oc4ccccc4)cc3)c3c(N)ncnc32)C1  inhibition (enzyme activity; inhibitor; 1 µM): 5%
C[C@H]1CC[C@H](n2c3cnccc3c3cnc(Nc4ccc5c(n4)CCN(C(=O)CO)C5)nc32)CC1  remaining signal (cell-free assay; inhibitor; 1 µM): 69%
C#Cc1cc(-c2cc(Nc3nc(N[C@@H](C)c4ccc(F)cn4)ncc3Cl)n[nH]2)ccc1C=O  inhibition (enzyme activity; inhibitor; 0.2 µM): 31.2%
N#Cc1ccc(NC(=O)Nc2ccccc2)cc1  remaining binding (cell-free assay; competition with immobilised ligand; 25 µM): 100%
CCCCC(=O)Nc1ccc(-c2ccc3ncn(CCC)c(=O)c3c2)cn1  remaining binding (binding; competition with immobilised ligand; 0.5 µM): 87%
CO[C@@H]1[C@H](N(C)C(=O)c2ccccc2)C[C@H]2O[C@]1(C)n1c3ccccc3c3c4c(c5c6ccccc6n2c5c31)C(=O)NC4  inhibition (enzyme activity; inhibitor; 1 µM): 2%
Cc1ccc(NC(=O)c2ccnc(C(F)(F)F)c2)cc1-c1cc(OCCO)nc(N2CCOCC2)c1  remaining signal (cell-free assay; 1 µM): 100%
C#Cc1cnc(Nc2ccnc(CO)c2)nc1Nc1ccccc1S(C)(=O)=NC#N (stereo not shown)  remaining signal (cell-free assay; 1 µM): 40%
Cc1cc(O)c(-c2ccc([C@@H](C)CN(C)C)cc2)c2c1[nH]c(=O)c1sccc12  inhibition (enzyme activity; inhibitor; 0.1 µM): 8.92%
COc1ccc2oc(-c3ccc4nc(N)oc4c3)c/c(=N\c3ccccc3NC(=O)CCN)c2c1  remaining binding (binding; 1 µM): 84%
